The values below come from ChEMBL document CHEMBL4190200, “Inhibition Potential of Cycloartane-Type Glycosides from the Roots of Cimicifuga dahurica against Soluble Epoxide Hydrolase” (J Nat Prod, 2017).

Experiment [1] has as its target T1, Bifunctional epoxide hydrolase 2 (Homo sapiens) (UniProt P34913).
T1 sequence (whole entry): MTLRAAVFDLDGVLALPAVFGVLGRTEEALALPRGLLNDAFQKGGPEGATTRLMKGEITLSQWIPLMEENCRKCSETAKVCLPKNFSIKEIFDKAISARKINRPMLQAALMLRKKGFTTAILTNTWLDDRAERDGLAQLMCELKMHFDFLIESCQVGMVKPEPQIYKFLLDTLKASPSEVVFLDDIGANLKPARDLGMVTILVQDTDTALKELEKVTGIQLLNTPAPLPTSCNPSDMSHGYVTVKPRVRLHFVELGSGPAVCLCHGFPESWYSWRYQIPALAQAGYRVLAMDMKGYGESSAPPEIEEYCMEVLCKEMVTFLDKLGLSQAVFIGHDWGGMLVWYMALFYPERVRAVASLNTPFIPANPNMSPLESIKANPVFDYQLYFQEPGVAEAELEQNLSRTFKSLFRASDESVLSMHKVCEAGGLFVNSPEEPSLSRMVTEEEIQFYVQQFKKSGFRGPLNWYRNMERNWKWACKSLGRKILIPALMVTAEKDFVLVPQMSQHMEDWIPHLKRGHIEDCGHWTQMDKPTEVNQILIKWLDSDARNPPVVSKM
Nature of the experiment: Inhibition of soluble epoxide hydrolase (unknown origin) using PHOME as substrate at 100 uM measured for 1 hr by fluorescence assay relative to control. The gist of the method: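 sEH (31.6 ng/mL) mixed with compound in MeOH in 25 mM Bis-Tris-HCl, pH 7.0, with 0.1 mg/mL BSA; 40 μM PHOME substrate (stock added) started the reaction at 37 °C. Fluorescence read at ex 330/em 465 nm for 1 h. Activity (%) taken from the signal change between 0 and 40 min, relative to the uninhibited control. Positive control AUDA.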

Experiment [2] deals with T2, Bifunctional epoxide hydrolase 2 (Homo sapiens, UniProt P34913).
T2 sequence (P34913 whole entry): T1 sequence (whole entry)
Nature of the experiment: Inhibition of soluble epoxide hydrolase (unknown origin) using PHOME as substrate measured for 1 hr by fluorescence assay.

The target of experiment [3] is T1, Bifunctional epoxide hydrolase 2 (Homo sapiens). Description: Non-competitive inhibition of soluble epoxide hydrolase (unknown origin) using PHOME as substrate measured for 1 hr by Lineweaver-Burk plot analysis.
For experiment [4] the target is unchanged. Description: Competitive inhibition of soluble epoxide hydrolase (unknown origin) using PHOME as substrate measured for 1 hr by Lineweaver-Burk plot analysis.
The target is the same in experiment [5]. Nature of the experiment: Mixed inhibition of soluble epoxide hydrolase (unknown origin) using PHOME as substrate measured for 1 hr by Lineweaver-Burk plot analysis.

The source made the active and inactive calls. The calls are words filed in the database; no cut-off is given here.

`C[C@@H]1C[C@H]2O[C@]3(O[C@H]2C(C)(C)O)[C@H]1[C@@]1(C)[C@H](O)C[C@@]24C[C@@]25CC[C@H](O[C@@H]2OC[C@@H](O)[C@H](O)[C@H]2O)C(C)(C)[C@@H]5CC=C4[C@]1(C)[C@H]3O`: the inhibition in experiment [1] came to 61.9%. In experiment [2], this compound came in with an IC50 of 18.5 µM. In experiment [3], the inhibition entry was “Active”.
In turn, `CC(=O)OC(C)(C)[C@H]1O[C@@]23O[C@@H]1C[C@@H](C)[C@@H]2[C@@]1(C)CC[C@@]24C[C@@]25CC[C@H](O[C@@H]2OC[C@@H](O)[C@H](O)[C@H]2O)C(C)(C)[C@@H]5CC=C4[C@]1(C)[C@H]3O` had an inhibition in experiment [1] of 76.7%. The compound further gave a half-maximal inhibitory concentration (IC50) in experiment [2] of 24 µM. Further, the inhibition mode result in experiment [4] is “Active”.
The like results for `COC(C)(C)[C@H]1O[C@@]23O[C@@H]1C[C@@H](C)[C@@H]2[C@@]1(C)CC[C@@]24C[C@@]25CC[C@H](O[C@@H]2OC[C@@H](O)[C@H](O)[C@H]2O)C(C)(C)[C@@H]5CC=C4[C@]1(C)[C@H]3O` were, in that order, 75.6%, 0.4 µM and “Active”.
With `CC(=O)O[C@H]1[C@H](O[C@H]2CC[C@]34C[C@]35CC[C@]3(C)[C@H]6[C@H](C)C[C@H]7O[C@@]6(O[C@H]7C(C)(C)O)[C@H](O)[C@@]3(C)C5=CC[C@H]4C2(C)C)OC[C@@H](O)[C@@H]1O`, the inhibition in experiment [1] came out at 64.9%. In addition, the IC50 in experiment [2] was 60.9 µM.
On to `C[C@@H]1CC(=O)[C@H](O)[C@]2(O)[C@H]1[C@@]1(C)CC[C@@]34C[C@@]35CC[C@H](O[C@@H]3OC[C@@H](O)[C@H](O)[C@H]3O)C(C)(C)[C@@H]5CC=C4[C@]1(C)[C@H]2O`, for which the inhibition in experiment [1] amounted to 69.6%. Moreover, the IC50 in experiment [2] is 8.6 µM. Also, in experiment [3], the inhibition entry was “Active”.
In the case of `C[C@@H]1C[C@H]([C@@H](O)C(C)(C)O)O[C@]2(O)[C@H]1[C@@]1(C)CC[C@@]34C[C@@]35CC[C@H](O[C@@H]3OC[C@@H](O)[C@H](O)[C@H]3O)C(C)(C)[C@@H]5CC=C4[C@]1(C)[C@H]2O`, in experiment [1], the inhibition worked out at 84.8%. For the same compound, the IC50 in experiment [2] was 10.7 µM. In addition, the inhibition mode entry in experiment [4] is “Active”.
In the same order, the values of `CC(=O)O[C@H]([C@H]1C[C@@H](C)[C@H]2[C@@](O)(O1)[C@H](O)[C@@]1(C)[C@@H]3CC[C@H]4C(C)(C)[C@@H](O[C@@H]5OC[C@@H](O)[C@H](O)[C@H]5O)CC[C@@]45C[C@@]35CC[C@]21C)C(C)(C)O` are 66.1%, 0.4 µM and “Active”.
In experiment [1], `CC(=O)O[C@H](C[C@@H](C)[C@H]1C(=O)[C@H](O)[C@@]2(C)C3=CC[C@H]4C(C)(C)[C@@H](O[C@@H]5OC[C@@H](O)[C@H](O)[C@H]5O)CC[C@@]45C[C@@]35CC[C@]12C)[C@@H](O)C(C)(C)O` showed an inhibition of 72.4%. In experiment [2], this compound gave an IC50 of 5.2 µM. Moreover, the inhibition entry in experiment [3] is “Active”.
Regarding `C[C@H]1[C@H]2[C@@H](O[C@@]3(O)[C@@H]1OC(C)(C)[C@H]3O)[C@H](O)[C@@]1(C)[C@@H]3CC[C@H]4C(C)(C)[C@@H](O[C@@H]5OC[C@@H](O)[C@H](O)[C@H]5O)CC[C@@]45C[C@@]35CC[C@]21C`, the inhibition in experiment [1] was 70.2%. For the same compound, in experiment [2], it took 4.4 µM to reach half-maximal inhibition (IC50). For the same compound, in experiment [4], the inhibition mode entry was “Active”.
Compound `C[C@@H]1C[C@]23OCC(C)(O)[C@H]2O[C@@]2(O3)[C@H]1[C@@]1(C)CC[C@@]34C[C@@]35CC[C@H](O[C@@H]3OC[C@@H](O)[C@H](O)[C@H]3O)C(C)(C)[C@@H]5CC=C4[C@]1(C)[C@H]2O` (some centres undefined) had an inhibition in experiment [1] of 63.2%. In experiment [2], the IC50 is 14.6 µM. Further, the inhibition result in experiment [5] was “Active”.
